Laboratory results as given in ChEMBL document CHEMBL4715736, “Identification of anticancer agents based on the thieno[2,3-b]pyridine and 1H-pyrazole molecular scaffolds” (2016).

How the values were obtained:
Type in all cases: functional
OVCAR-4 [1] = assay: Growth inhibition of human OVCAR-4 cells incubated for 48 hrs by sulforhodamine B assay
Method in brief: (§1)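 NCI DTP 60-line human tumour panel. Dose-response curves were run only for ligands active in the initial 10 µM screen. GI50 (concentration giving 50% of maximal inhibition of proliferation) and TGI (concentration giving total growth inhibition) were derived from these curves.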

IGROV-1 = assay: Growth inhibition of human IGROV-1 cells assessed as cell growth at 100 uM incubated for 48 hrs by sulforhodamine B assay relative to control; settings: read-out: Activity
A498 [2] = assay: Growth inhibition of human A498 cells incubated for 48 hrs by sulforhodamine B assay
Method in brief: (§2)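 NCI Developmental Therapeutics Program NCI60 panel. Compounds that were active in the 10 µM one-dose screen went on to dose–response testing. Growth at each concentration is expressed relative to untreated control (100%). GI50 (concentration giving 50% of maximal inhibition of proliferation) and TGI (concentration giving total growth inhibition) were derived from the curves.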

SNB-75 = assay: Growth inhibition of human SNB-75 cells assessed as cell growth at 0.01 uM incubated for 48 hrs by sulforhodamine B assay relative to control; settings: read-out: Activity
SF-295 = assay: Growth inhibition of human SF-295 cells assessed as cell growth at 1 uM incubated for 48 hrs by sulforhodamine B assay relative to control; settings: read-out: Activity
OVCAR-4 [3] = assay: Growth inhibition of human OVCAR-4 cells assessed as cell growth at 100 uM incubated for 48 hrs by sulforhodamine B assay relative to control; settings: read-out: Activity
DU-145 = assay: Growth inhibition of human DU-145 cells assessed as cell growth at 100 uM incubated for 48 hrs by sulforhodamine B assay relative to control; settings: read-out: Activity; method in brief: as §2
KM12 = assay: Growth inhibition of human KM12 cells assessed as cell growth at 0.1 uM incubated for 48 hrs by sulforhodamine B assay relative to control; settings: read-out: Activity
SNB-19 = assay: Growth inhibition of human SNB-19 cells assessed as cell growth at 0.01 uM incubated for 48 hrs by sulforhodamine B assay relative to control; settings: read-out: Activity
SK-OV-3 = assay: Growth inhibition of human SK-OV-3 cells incubated for 48 hrs by sulforhodamine B assay; method in brief: as §1
K562 = assay: Growth inhibition of human K562 cells assessed as cell growth at 0.1 uM incubated for 48 hrs by sulforhodamine B assay relative to control; settings: read-out: Activity
OVCAR-4 [4] = assay: Growth inhibition of human OVCAR-4 cells assessed as cell growth at 1 uM incubated for 48 hrs by sulforhodamine B assay relative to control; settings: read-out: Activity
SK-MEL-28 [5] = assay: Growth inhibition of human SK-MEL-28 cells incubated for 48 hrs by sulforhodamine B assay; method in brief: as §1
SF-268 = assay: Growth inhibition of human SF-268 cells assessed as cell growth at 1 uM incubated for 48 hrs by sulforhodamine B assay relative to control; settings: read-out: Activity
OVCAR-3 = assay: Growth inhibition of human OVCAR-3 cells assessed as cell growth at 0.01 uM incubated for 48 hrs by sulforhodamine B assay relative to control; settings: read-out: Activity
UACC-257 = assay: Growth inhibition of human UACC-257 cells assessed as cell growth at 100 uM incubated for 48 hrs by sulforhodamine B assay relative to control; settings: read-out: Activity
A498 [6] = assay: Growth inhibition of human A498 cells assessed as cell growth at 1 uM incubated for 48 hrs by sulforhodamine B assay relative to control; settings: read-out: Activity; method in brief: as §2
MDA-MB-231 [7] = assay: Growth inhibition of human MDA-MB-231 cells assessed as cell growth at 0.01 uM incubated for 48 hrs by sulforhodamine B assay relative to control; settings: read-out: Activity
SR = assay: Growth inhibition of human SR cells assessed as cell growth at 100 uM incubated for 48 hrs by sulforhodamine B assay relative to control; settings: read-out: Activity
HT-29 [8] = assay: Growth inhibition of human HT-29 cells assessed as cell growth at 1 uM incubated for 48 hrs by sulforhodamine B assay relative to control; settings: read-out: Activity
MDA-MB-231 [9] = assay: Growth inhibition of human MDA-MB-231 cells assessed as cell growth at 1 uM incubated for 48 hrs by sulforhodamine B assay relative to control; settings: read-out: Activity
HT-29 [10] = assay: Growth inhibition of human HT-29 cells assessed as cell growth at 100 uM incubated for 48 hrs by sulforhodamine B assay relative to control; settings: read-out: Activity
SN12C = assay: Growth inhibition of human SN12C cells assessed as cell growth at 100 uM incubated for 48 hrs by sulforhodamine B assay relative to control; settings: read-out: Activity
NCI-H322M = assay: Growth inhibition of human NCI-H322M cells incubated for 48 hrs by sulforhodamine B assay
Method in brief: (§3)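 NCI60 panel at the NCI Developmental Therapeutics Program. Only compounds active in the 10 µM screen went to dose-response testing. GI50, the concentration giving 50% of maximal inhibition of proliferation, and TGI, the concentration giving total growth inhibition, were derived from the dose-response curves.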

HOP-92 = assay: Growth inhibition of human HOP-92 cells incubated for 48 hrs by sulforhodamine B assay; method in brief: as §3
LOX IMVI = assay: Growth inhibition of human LOX IMVI cells assessed as cell growth at 100 uM incubated for 48 hrs by sulforhodamine B assay relative to control; settings: read-out: Activity
786-0 = assay: Growth inhibition of human 786-0 cells assessed as cell growth at 1 uM incubated for 48 hrs by sulforhodamine B assay relative to control; settings: read-out: Activity; method in brief: as §2
HCC 2998 = assay: Growth inhibition of human HCC 2998 cells assessed as cell growth at 100 uM incubated for 48 hrs by sulforhodamine B assay relative to control; settings: read-out: Activity; method in brief: as §2
NCI-H522 = assay: Growth inhibition of human NCI-H522 cells assessed as cell growth at 0.1 uM incubated for 48 hrs by sulforhodamine B assay relative to control; settings: read-out: Activity
CCRF-CEM = assay: Growth inhibition of human CCRF-CEM cells assessed as cell growth at 0.1 uM incubated for 48 hrs by sulforhodamine B assay relative to control; settings: read-out: Activity; method in brief: as §2
OVCAR-8 = assay: Growth inhibition of human OVCAR-8 cells assessed as cell growth at 100 uM incubated for 48 hrs by sulforhodamine B assay relative to control; settings: read-out: Activity
SW-620 = assay: Growth inhibition of human SW-620 cells assessed as cell growth at 1 uM incubated for 48 hrs by sulforhodamine B assay relative to control; settings: read-out: Activity
M14 = assay: Growth inhibition of human M14 cells assessed as cell growth at 0.01 uM incubated for 48 hrs by sulforhodamine B assay relative to control; settings: read-out: Activity
SK-MEL-28 [11] = assay: Growth inhibition of human SK-MEL-28 cells assessed as cell growth at 1 uM incubated for 48 hrs by sulforhodamine B assay relative to control; settings: read-out: Activity
[12] = read-out: LC50 (the source's name)

`CN1CCc2nc3sc(C(N)=O)c(N)c3c(-c3cccs3)c2C1` was tested. Which GI50 (OVCAR-4 [1]) did it give?
The GI50 was 7.38 µM.

What about the TGI (OVCAR-4 [1]) of the same molecule?
The TGI was over 100 µM.

And the CC50 (OVCAR-4 [1]; [12])?
The CC50 was over 100 µM.

What about the growth at 100 µM (IGROV-1) of the same molecule?
Its growth at 100 µM is 9%.

And the GI50 (A498 [2])?
Its GI50 is 2.58 µM.

And the TGI (A498 [2])?
The TGI was 7.27 µM.

And the CC50 (A498 [2]; [12])?
The CC50 was over 100 µM.

And the growth at 0.01 µM (SNB-75)?
Its growth at 0.01 µM is 95%.

And the growth at 1 µM (SF-295)?
Its growth at 1 µM is 100%.

And the growth at 100 µM (OVCAR-4 [3])?
The growth at 100 µM was 6%.

What about the growth at 100 µM (DU-145) of the same molecule?
Its growth at 100 µM is -1%.

What about the growth at 0.1 µM (KM12) of the same molecule?
The growth at 0.1 µM was 105%.

What about the growth at 0.01 µM (SNB-19) of the same molecule?
Its growth at 0.01 µM is 103%.

And the GI50 (SK-OV-3)?
The GI50 was 3.35 µM.

What about the TGI (SK-OV-3) of the same molecule?
Its TGI is over 100 µM.

What about the CC50 (SK-OV-3; [12]) of the same molecule?
Its CC50 is over 100 µM.

What about the growth at 0.1 µM (K562) of the same molecule?
Its growth at 0.1 µM is 97%.

And the growth at 1 µM (OVCAR-4 [4])?
The growth at 1 µM was 108%.

And the GI50 (SK-MEL-28 [5])?
The GI50 was 2.91 µM.

And the LC50 (SK-MEL-28 [5])?
The LC50 was over 100 µM.

And the TGI (SK-MEL-28 [5])?
Its TGI is 9.59 µM.

What about the growth at 1 µM (SF-268) of the same molecule?
Its growth at 1 µM is 107%.

And the growth at 0.01 µM (OVCAR-3)?
Its growth at 0.01 µM is 110%.

What about the growth at 100 µM (UACC-257) of the same molecule?
Its growth at 100 µM is 3%.

What about the growth at 1 µM (A498 [6]) of the same molecule?
The growth at 1 µM was 96%.

And the growth at 0.01 µM (MDA-MB-231 [7])?
The growth at 0.01 µM was 106%.

And the growth at 100 µM (SR)?
The growth at 100 µM was -19%.

And the growth at 1 µM (HT-29 [8])?
The growth at 1 µM was 91%.

What about the growth at 1 µM (MDA-MB-231 [9]) of the same molecule?
The growth at 1 µM was 97%.

And the growth at 100 µM (HT-29 [10])?
The growth at 100 µM was -1%.

And the growth at 100 µM (SN12C)?
The growth at 100 µM was 6%.

What about the GI50 (NCI-H322M) of the same molecule?
Its GI50 is 3.85 µM.

And the TGI (NCI-H322M)?
The TGI was 88.5 µM.

And the CC50 (NCI-H322M; [12])?
Its CC50 is over 100 µM.

And the GI50 (HOP-92)?
The GI50 was 3.16 µM.

What about the LC50 (concentration killing 50% of the starting cells) (HOP-92) of the same molecule?
The LC50 (concentration killing 50% of the starting cells) was over 100 µM.

And the TGI (HOP-92)?
Its TGI is 9.16 µM.

What about the growth at 100 µM (LOX IMVI) of the same molecule?
The growth at 100 µM was 2%.

And the growth at 1 µM (786-0)?
Its growth at 1 µM is 107%.

What about the growth at 100 µM (HCC 2998) of the same molecule?
The growth at 100 µM was -29%.

What about the growth at 0.1 µM (NCI-H522) of the same molecule?
Its growth at 0.1 µM is 100%.

And the growth at 0.1 µM (CCRF-CEM)?
Its growth at 0.1 µM is 107%.

What about the growth at 100 µM (OVCAR-8) of the same molecule?
The growth at 100 µM was 5%.

And the growth at 1 µM (SW-620)?
Its growth at 1 µM is 116%.

And the growth at 0.01 µM (M14)?
Its growth at 0.01 µM is 107%.

What about the growth at 1 µM (SK-MEL-28 [11]) of the same molecule?
Its growth at 1 µM is 95%.
